Measurements: ChEMBL document CHEMBL1155807, “Synthesis, biological evaluation, and enzyme docking simulations of 1,5-diarylpyrrole-3-alkoxyethyl ethers as selective cyclooxygenase-2 inhibitors endowed with anti-inflammatory and antinociceptive activity” (J Med Chem, 2008)
The source made the active and inactive calls.

Experiments:
J774 = experiment: Selectivity index, ratio of IC50 for mouse COX1 in mouse J774 cells to IC50 for mouse COX2 in LPS-stimulated mouse J774 cells; assay type: cell-based
Summary of the method: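 The ratio is IC50(COX-1)/IC50(COX-2), both from J774 cells. For COX-1, cells were given a 15 min compound pretreatment and then 15 µM arachidonic acid for 30 min. For COX-2, cells were exposed to LPS (10 µg/mL) for 24 h with compound. In both, PGE2 was measured by radioimmunoassay and IC50 came from a sigmoidal fit of the means of three experiments.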

[1] = target: T1, Prostaglandin G/H synthase 1 (Mus musculus, UniProt P22437); experiment: Inhibition of mouse COX1 in mouse J774 cells assessed as PGE2 production by radioimmunoassay; assay type: cell-based
T1 sequence (P22437 whole entry): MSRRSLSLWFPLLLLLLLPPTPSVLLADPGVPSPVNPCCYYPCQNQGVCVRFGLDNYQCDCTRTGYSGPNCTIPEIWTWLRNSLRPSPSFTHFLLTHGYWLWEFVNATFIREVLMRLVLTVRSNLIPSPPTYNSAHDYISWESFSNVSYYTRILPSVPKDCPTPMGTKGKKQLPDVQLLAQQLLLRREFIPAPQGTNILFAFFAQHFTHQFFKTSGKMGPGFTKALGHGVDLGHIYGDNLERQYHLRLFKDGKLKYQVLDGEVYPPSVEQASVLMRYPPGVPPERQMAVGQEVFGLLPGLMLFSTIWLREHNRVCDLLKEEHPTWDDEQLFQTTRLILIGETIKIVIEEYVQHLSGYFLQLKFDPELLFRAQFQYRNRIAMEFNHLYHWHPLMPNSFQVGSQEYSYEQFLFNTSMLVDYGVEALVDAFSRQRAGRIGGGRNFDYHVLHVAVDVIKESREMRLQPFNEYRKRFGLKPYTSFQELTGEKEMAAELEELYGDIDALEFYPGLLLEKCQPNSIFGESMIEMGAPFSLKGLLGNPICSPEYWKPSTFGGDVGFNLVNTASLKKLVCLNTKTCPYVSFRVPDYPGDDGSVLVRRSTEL

[2] = target: T2, Prostaglandin G/H synthase 2 (Mus musculus, UniProt Q05769); experiment: Inhibition of mouse COX2 in LPS-stimulated mouse J774 cells assessed as PGE2 production by radioimmunoassay; assay type: cell-based
T2 sequence (Q05769 whole entry): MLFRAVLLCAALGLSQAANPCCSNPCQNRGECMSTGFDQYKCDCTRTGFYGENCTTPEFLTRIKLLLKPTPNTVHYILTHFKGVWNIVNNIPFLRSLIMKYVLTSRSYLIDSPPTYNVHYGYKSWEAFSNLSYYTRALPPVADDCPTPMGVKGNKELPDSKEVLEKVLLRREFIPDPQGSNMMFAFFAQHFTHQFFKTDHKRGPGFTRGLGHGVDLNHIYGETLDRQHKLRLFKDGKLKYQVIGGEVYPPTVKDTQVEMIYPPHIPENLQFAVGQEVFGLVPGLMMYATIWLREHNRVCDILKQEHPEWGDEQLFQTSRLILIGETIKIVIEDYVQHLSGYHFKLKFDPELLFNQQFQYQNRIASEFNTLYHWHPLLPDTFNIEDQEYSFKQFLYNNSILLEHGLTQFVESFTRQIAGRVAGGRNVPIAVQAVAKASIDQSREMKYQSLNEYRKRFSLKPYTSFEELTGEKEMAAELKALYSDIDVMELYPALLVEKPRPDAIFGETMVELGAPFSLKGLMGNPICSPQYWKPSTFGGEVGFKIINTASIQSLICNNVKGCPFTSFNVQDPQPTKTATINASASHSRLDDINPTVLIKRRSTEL
Summary of the method: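 J774 cells in serum-free medium were stimulated with E. coli LPS (10 µg/mL) for 24 h to induce COX-2, with or without compound present. Supernatant PGE2 was measured by radioimmunoassay. Percent inhibition was taken against control; triplicate wells, mean of three experiments; IC50 from a variable-slope sigmoidal fit.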

[3] = target: Prostaglandin G/H synthase 1 (Homo sapiens, UniProt P23219); experiment: Inhibition of COX1 in human whole blood allowed to clot assessed as TXB2 production
Chain of Prostaglandin G/H synthase 1 (Homo sapiens, UniProt P23219) (P23219 whole entry): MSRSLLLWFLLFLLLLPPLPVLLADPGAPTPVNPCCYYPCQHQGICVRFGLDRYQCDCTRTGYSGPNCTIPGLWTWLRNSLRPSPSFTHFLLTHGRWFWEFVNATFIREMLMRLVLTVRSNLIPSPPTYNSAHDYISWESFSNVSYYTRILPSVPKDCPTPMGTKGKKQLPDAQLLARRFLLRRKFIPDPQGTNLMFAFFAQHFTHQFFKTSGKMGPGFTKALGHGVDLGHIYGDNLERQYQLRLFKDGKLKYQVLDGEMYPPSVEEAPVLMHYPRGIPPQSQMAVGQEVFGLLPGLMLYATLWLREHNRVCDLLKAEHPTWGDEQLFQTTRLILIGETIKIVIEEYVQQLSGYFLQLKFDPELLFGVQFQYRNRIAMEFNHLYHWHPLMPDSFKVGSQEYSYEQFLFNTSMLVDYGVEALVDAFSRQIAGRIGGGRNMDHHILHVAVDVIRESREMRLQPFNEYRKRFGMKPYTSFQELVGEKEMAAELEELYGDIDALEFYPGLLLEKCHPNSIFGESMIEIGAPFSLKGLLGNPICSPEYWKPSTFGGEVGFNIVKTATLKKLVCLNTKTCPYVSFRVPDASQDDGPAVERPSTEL

Homo sapiens = species: Homo sapiens; experiment: Selectivity index, ratio of IC50 for human COX1 to IC50 for human COX2 by whole blood assay
Summary of the method: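 Human whole blood from three healthy donors (no NSAID for 2 weeks); compounds in DMSO at final 0.01–1000 µM. COX-2: heparinized blood from aspirin-pretreated donors (300 mg, 48 h) with LPS 10 µg/mL, 24 h, 37 °C; plasma PGE2 by RIA. COX-1: blood clotted 1 h, 37 °C; serum TXB2 by RIA. Mean % inhibition vs vehicle; IC50(COX-1)/IC50(COX-2).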

Mus musculus [4] = experiment: Antinociceptive activity against acetic acid-induced abdominal constriction in Swiss albino mouse assessed as number of writhes at 10 mg/kg, po; assay type: functional, Abdomen
Summary of the method: (§1)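 Male Swiss albino mice (23-25 g) were dosed per os, with CMC as vehicle, 30 min before 0.6% acetic acid. Stretching movements were counted for 10 min, starting 5 min after acetic acid (Koster method). Results are mean ± SEM; ANOVA with Fisher's PLSD, versus vehicle-treated mice.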

Rattus norvegicus [5] = experiment: Antiinflammatory activity against carrageenan-induced hyperalgesia in rat assessed as paw pressure at 20 mg/kg, po after 30 mins; assay type: functional
Summary of the method: (§2)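 Rats received carrageenan (0.1 mL, 1%) intraplantar 4 h before the test, then compound at 20 mg/kg po. Nociceptive threshold was measured with an analgesimeter (Leighton method) before and 30, 60 and 120 min after treatment, with a 250 g cutoff. Groups had 5-6 rats; mean ± SEM, ANOVA with Fisher's PLSD post hoc.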

Rattus norvegicus [6] = experiment: Antiinflammatory activity against carrageenan-induced hyperalgesia in rat assessed as paw pressure at 20 mg/kg, po after 60 mins; assay type: functional; summary of the method: as §2
Mus musculus [7] = experiment: Antinociceptive activity against acetic acid-induced abdominal constriction in Swiss albino mouse assessed as number of writhes at 20 mg/kg, po; assay type: functional, Abdomen; summary of the method: as §1
Rattus norvegicus [8] = experiment: Antiinflammatory activity against carrageenan-induced edema in rat assessed as paw volume at 20 mg/kg, po […]; assay type: functional
Summary of the method: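 Carrageenan (0.1 mL of 1.0%) was injected intraplantar into Sprague-Dawley or Wistar rats (150-200 g). Compound was given po at 20 mg/kg 3 h 30 min after carrageenan. Right hind paw volume was measured by plethysmometer 4 h after carrageenan and compared with saline/carrageenan controls. Values are in mL, with 5-6 rats per group.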

Mus musculus [9] = experiment: Antinociceptive activity against acetic acid-induced abdominal constriction in Swiss albino mouse assessed as reduction in number of writhes at 20 mg/kg, po; assay type: functional, organism-based; set-up: dose 20 mg/kg; conditions: Abdomen; summary of the method: as §1
[10] = target: T3, Prostaglandin G/H synthase 2 (Homo sapiens, UniProt P35354); experiment: Inhibition of COX2 in human whole blood assessed as effect on thrombin-induced TXB2 production; assay type: tissue-based
T3 sequence (P35354 whole entry): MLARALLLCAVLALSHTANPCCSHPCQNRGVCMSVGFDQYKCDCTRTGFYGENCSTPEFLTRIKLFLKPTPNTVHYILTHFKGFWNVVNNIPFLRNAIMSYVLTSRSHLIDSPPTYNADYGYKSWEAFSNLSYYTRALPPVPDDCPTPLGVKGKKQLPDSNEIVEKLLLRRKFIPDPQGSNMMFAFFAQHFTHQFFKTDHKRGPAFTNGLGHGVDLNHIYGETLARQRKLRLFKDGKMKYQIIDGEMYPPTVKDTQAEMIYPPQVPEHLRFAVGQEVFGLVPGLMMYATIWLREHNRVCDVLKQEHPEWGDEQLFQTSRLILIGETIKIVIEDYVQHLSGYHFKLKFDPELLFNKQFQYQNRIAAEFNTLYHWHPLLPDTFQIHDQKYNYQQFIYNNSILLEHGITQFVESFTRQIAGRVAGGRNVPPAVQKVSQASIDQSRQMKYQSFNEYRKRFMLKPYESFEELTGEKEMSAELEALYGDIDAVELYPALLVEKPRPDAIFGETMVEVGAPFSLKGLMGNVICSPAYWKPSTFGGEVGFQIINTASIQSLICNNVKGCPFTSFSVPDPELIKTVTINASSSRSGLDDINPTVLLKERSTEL

Rattus norvegicus [11] = experiment: Antiinflammatory activity against carrageenan-induced hyperalgesia in rat assessed as paw pressure at 20 mg/kg, po after 120 mins; assay type: functional; summary of the method: as §2

Row | IC50 [1] [nM] | IC50 [2] [nM] | SMILES | Ratio IC50 (J774) | also measured
1 | > 100000 | 48 | COCCc1cc(-c2ccc(S(C)(=O)=O)cc2)n(-c2ccccc2)c1C | > 2080 | –
2 | – | – | CCOC(=O)Cc1cc(-c2ccc(S(C)(=O)=O)cc2)n(-c2ccc(C)cc2)c1C | > 208 | –
3 | – | – | CCOC(=O)Cc1cc(-c2ccc(S(C)(=O)=O)cc2)n(-c2ccccc2)c1C | > 2500 | –
4 | > 100000 | 18 | CCCOCCc1cc(-c2ccc(S(C)(=O)=O)cc2)n(-c2ccccc2)c1C | > 5560 | IC50 [3]: 86000 nM; Ratio IC50 (Homo sapiens): 66; Activity (Mus musculus [4]): 27.43; Activity (Rattus norvegicus [5]): 56.3 g; Activity (Rattus norvegicus [6]): 59.4 g; Activity (Mus musculus [7]): 13.6; Activity (Rattus norvegicus [8]): 1.41 mL; Activity (Mus musculus [9]): Active; IC50 [10]: 1300 nM; Activity (Rattus norvegicus [11]): 50.6 g
5 | – | – | CS(=O)(=O)c1ccc(C2=C(c3ccccc3)C(=O)OC2)cc1 | – | Ratio IC50 (Homo sapiens): > 200
6 | > 100000 | 49 | COCCc1cc(-c2ccc(S(C)(=O)=O)cc2)n(-c2ccc(C(F)(F)F)cc2)c1C | > 2040 | –
7 | > 100000 | 18 | COCCc1cc(-c2ccc(S(C)(=O)=O)cc2)n(-c2ccc(F)cc2)c1C | > 5560 | –
8 | > 100000 | 47 | CCOCCc1cc(-c2ccc(S(C)(=O)=O)cc2)n(-c2ccc(F)cc2)c1C | > 2130 | –
9 | > 100000 | 110 | CCCOCCc1cc(-c2ccc(S(C)(=O)=O)cc2)n(-c2ccc(C(F)(F)F)cc2)c1C | > 909 | –
10 | > 100000 | 85 | CCOCCc1cc(-c2ccc(S(C)(=O)=O)cc2)n(-c2ccc(C(F)(F)F)cc2)c1C | > 1180 | –
11 | > 100000 | 30 | CCCOCCc1cc(-c2ccc(S(C)(=O)=O)cc2)n(-c2ccc(F)cc2)c1C | > 3330 | Activity (Mus musculus [4]): 38.1; Activity (Rattus norvegicus [5]): 52.4 g; Activity (Rattus norvegicus [6]): 56.8 g; Activity (Mus musculus [7]): 16.7; Activity (Rattus norvegicus [8]): 1.45 mL; Activity (Mus musculus [9]): Active; Activity (Rattus norvegicus [11]): 52.7 g
12 | – | – | CCOC(=O)Cc1cc(-c2ccc(S(C)(=O)=O)cc2)n(-c2ccc(C(F)(F)F)cc2)c1C | > 1600 | –
13 | > 100000 | 15 | CCOCCc1cc(-c2ccc(S(C)(=O)=O)cc2)n(-c2ccccc2)c1C | > 6670 | Activity (Mus musculus [4]): 26.5; Activity (Rattus norvegicus [5]): 59.6 g; Activity (Rattus norvegicus [6]): 53.8 g; Activity (Mus musculus [7]): 11.4; Activity (Rattus norvegicus [8]): 1.37 mL; Activity (Mus musculus [9]): Active; Activity (Rattus norvegicus [11]): 49.1 g
